Reference: ChEMBL document CHEMBL1122917, “Vinblastin-23-oyl amino acid derivatives: chemistry, physicochemical data, toxicity, and antitumor activities against P388 and L1210 leukemias” (J Med Chem, 1985)

How the values were obtained:
Type in all cases: functional
Mus musculus [1] = experiment: Number of survivors on 60th day at dose 6 mg/kg/day in 7 mice implanted with P388 leukemia cell line for 1,8.15 scheduled days from Exp-1; 0/10
Mus musculus [2] = experiment: Number of survivors on 60th day at dose 10 mg/kg/day in 7 mice implanted with P388 leukemia cell line for 1,8.15 scheduled days; 0/10
Mus musculus [3] = experiment: Number of survivors on 60th day at dose 7 mg/kg/day in 9 mice implanted with P388 leukemia cell line; 0/9
Mus musculus [4] = experiment: Percent increase in life span at dose 4 mg/kg/day in 7 mice implanted with P388 leukemia cell line for 1,8,15 scheduled day from Exp-1
Mus musculus [5] = experiment: Number of survivors on 30th day at dose 4 mg/kg/day in 10 mice implanted with P388 leukemia cell line;5/10
Mus musculus [6] = experiment: Number of survivors on 30th day at dose 5 mg/kg/day in 10 mice implanted with P388 leukemia cell line; 0 /10
Mus musculus [7] = experiment: Number of survivors on 30th day at dose 11 mg/kg/day in 10 mice implanted with P388 leukemia cell line; 0/10
Mus musculus [8] = experiment: Number of survivors on 30th day at dose 6 mg/kg/day in 10 mice implanted with P388 leukemia cell line; 0 /10
Mus musculus [9] = experiment: Number of survivors on 30th day at dose 7 mg/kg/day in 9 mice implanted with P388 leukemia cell line; 1 /9
Mus musculus [10] = experiment: Number of survivors on 30th day at dose 9 mg/kg/day in 10 mice implanted with P388 leukemia cell line; […]
Mus musculus [11] = experiment: Percent increase in life span at dose 58 mg/kg/day in 10 mice implanted with P388 leukemia cell line
Mus musculus [12] = experiment: Percent increase in life span of DBA2 mice after inoculation with L1210 leukemia intravenously at a dose of 45 mg/kg per day; conditions: route intravenous
Method in brief: (§1)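 Female DBA2 mice inoculated iv on day 0 with 10^4 L1210 cells; drugs given iv as sulfate salts in physiological saline, mostly once on day 1. %ILS from all deaths and survivors as (T/C × 100) − 100; survivors scored on days 30 and 60.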

Mus musculus [13] = experiment: Percent increase in life span of DBA2 mice after inoculation with L1210 leukemia intravenously at a dose of 55 mg/kg per day; conditions: route intravenous; method in brief: as §1
Mus musculus [14] = experiment: Percent increase in life span of DBA2 mice after inoculation with L1210 leukemia intravenously at a dose of 60 mg/kg per day; conditions: route intravenous; method in brief: as §1
Mus musculus [15] = experiment: Percent increase in life span of DBA2 mice after inoculation with L1210 leukemia intravenously at a dose of 65 mg/kg per day; conditions: route intravenous; method in brief: as §1
Mus musculus [16] = experiment: Percent increase in life span at dose 55 mg/kg/day in 7 mice implanted with P388 leukemia cell line for 1,8,15 schedule day
Mus musculus [17] = experiment: Number of survivors on 60th day at dose 55 mg/kg/day in 10 mice implanted with P388 leukemia cell line for 1,5,9 scheduled days; 1/10
Mus musculus [18] = experiment: Percent increase in life span at dose 55 mg/kg/day in 10 mice implanted with P388 leukemia cell line for 1st schedule day
Mus musculus [19] = experiment: Percent increase in life span at dose 60 mg/kg/day in 10 mice implanted with P388 leukemia cell line
Method in brief: (§2)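 Female DBA2 mice inoculated iv on day 0 with 10^4 P388 cells; single iv treatment on day 1 with drug as sulfate salt in physiological saline. Survival followed; %ILS from all deaths and survivors as (T/C × 100) − 100, maximal MST 30 days; survivors counted on days 30 and 60. Most experiments confirmed three times.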

Mus musculus [20] = experiment: Percent increase in life span at dose 60 mg/kg/day in 10 mice implanted with P388 leukemia cell line for 1,5,9 schedule days
Mus musculus [21] = experiment: Percent increase in life span at dose 65 mg/kg/day in 10 mice implanted with P388 leukemia cell line for 1st schedule day
Mus musculus [22] = experiment: Number of survivors on 30th day at dose 20 mg/kg/day in 10 mice implanted with P388 leukemia cell line; 0/10
Mus musculus [23] = experiment: Number of survivors on 30th day at dose 40 mg/kg/day in 10 mice implanted with P388 leukemia cell line; 5/10
Mus musculus [24] = experiment: Number of survivors on 60th day at dose 70 mg/kg/day in 10 mice implanted with P388 leukemia cell line; 0/11
Mus musculus [25] = experiment: Number of survivors of DBA2 mice on 60th day after inoculation with L1210 leukemia cell line intravenously at a dose of 45 mg/kg/day; 0/10; conditions: route intravenous
Mus musculus [26] = experiment: Number of survivors of DBA2 mice on 60th day after inoculation with L1210 leukemia cell line intravenously at a dose of 58 mg/kg/day; 0/10; conditions: route intravenous
Mus musculus [27] = experiment: Percent increase in life span at dose 50 mg/kg/day in 10 mice implanted with P388 leukemia cell line; method in brief: as §2
Mus musculus [28] = experiment: Percent increase in life span at dose 2 mg/kg/day in 7 mice implanted with P388 leukemia cell line for 1,8,15 scheduled days
Mus musculus [29] = experiment: Percent increase in life span at dose 2.5 mg/kg/day in 10 mice implanted with P388 leukemia cell line for 1st scheduled day
Mus musculus [30] = experiment: Number of survivors of DBA2 mice on 30th day after inoculation with L1210 leukemia cell line intravenously at a dose of 2.5 mg/kg/day; 0/11; conditions: route intravenous
Mus musculus [31] = experiment: Number of survivors on 60th day at dose 2.5 mg/kg/day in 7 mice implanted with P388 leukemia cell line for 1,8,15 scheduled days from Exp-2; 0/11
Mus musculus [32] = experiment: Percent increase in life span at dose 1 mg/kg/day in 10 mice implanted with P388 leukemia cell line
Mus musculus [33] = experiment: Number of survivors of DBA2 mice on 60th day after inoculation with L1210 leukemia cell line intraperitoneally at a dose of 2 mg/kg/day; 0/11; conditions: route intraperitoneal
Mus musculus [34] = experiment: Number of survivors of DBA2 mice on 30th day after inoculation with L1210 leukemia cell line intravenously at a dose of 2 mg/kg/day; 0/10; conditions: route intravenous
Mus musculus [35] = experiment: Percent increase in life span of DBA2 mice after inoculation with L1210 leukemia intravenously at a dose of 5.5 mg/kg per day; conditions: route intravenous
Mus musculus [36] = experiment: Percent increase in life span of DBA2 mice after inoculation with L1210 leukemia intravenously at a dose of 6.5 mg/kg per day; conditions: route intravenous
Mus musculus [37] = experiment: Percent increase in life span of DBA2 mice after inoculation with L1210 leukemia intravenously at a dose of 1.5 mg/kg per day; conditions: route intravenous
Mus musculus [38] = experiment: Percent increase in life span of DBA2 mice after inoculation with L1210 leukemia intravenously at a dose of 3.5 mg/kg per day; conditions: route intravenous
Mus musculus [39] = experiment: Number of survivors of DBA2 mice on 30th day after inoculation with L1210 leukemia cell line intravenously at a dose of 1.5 mg/kg/day; 0/10; conditions: route intravenous
Mus musculus [40] = experiment: Number of survivors on 30th day at dose 1 mg/kg/day in 10 mice implanted with P388 leukemia cell line; 0/10

CCOC(=O)[C@@H](NC(=O)[C@@]1(O)[C@H](O)[C@]2(CC)C=CCN3CC[C@@]4(c5cc([C@@]6(C(=O)OC)C[C@H]7C[N@](CCc8c6[nH]c6ccccc86)C[C@](O)(CC)C7)c(OC)cc5N(C)[C@@]14C)[C@@H]32)[C@@H](C)CC
Survivors (Mus musculus [1]): 0
Survivors (Mus musculus [2]): 0
Survivors (Mus musculus [3]): 0

CC[C@]1(O)C[C@@H]2CN(CCc3c([nH]c4ccccc34)[C@@](C(=O)OC)(c3cc4c(cc3OC)N(C)[C@H]3[C@@](O)(C(=O)OC)[C@H](OC(C)=O)[C@]5(CC)C=CCN6CC[C@]43[C@@H]65)C2)C1 [VINBLASTINE]
ILS at 4 mg/kg/day (Mus musculus [4]): 58%
Survivors (Mus musculus [5]): 5
Survivors (Mus musculus [6]): 0
Survivors (Mus musculus [7]): 0
Survivors (Mus musculus [8]): 0
Survivors (Mus musculus [9]): 1
Survivors (Mus musculus [10]): 1

CCOC(=O)[C@H](Cc1c[nH]c2ccccc12)NC(=O)[C@@]1(O)[C@H](O)[C@]2(CC)C=CCN3CC[C@@]4(c5cc([C@@]6(C(=O)OC)C[C@H]7C[N@](CCc8c6[nH]c6ccccc86)C[C@](O)(CC)C7)c(OC)cc5N(C)[C@@]14C)[C@@H]32
ILS at 58 mg/kg/day (Mus musculus [11]): 122%
ILS at 45 mg/kg/day (Mus musculus [12]): 92%
ILS at 55 mg/kg/day (Mus musculus [13]): 55.3%
ILS at 60 mg/kg/day (Mus musculus [14]): 58%
ILS at 65 mg/kg/day (Mus musculus [15]): 71%
ILS at 55 mg/kg/day (Mus musculus [16]): 53%
Survivors (Mus musculus [17]): 1
ILS at 55 mg/kg/day (Mus musculus [18]): > 261%
ILS at 60 mg/kg/day (Mus musculus [19]): > 178%
ILS at 60 mg/kg/day (Mus musculus [20]): > 426%
ILS at 65 mg/kg/day (Mus musculus [21]): 82%
Survivors (Mus musculus [22]): 0
Survivors (Mus musculus [23]): 5
Survivors (Mus musculus [24]): 0
Survivors (Mus musculus [25]): 0
Survivors (Mus musculus [26]): 0
ILS at 50 mg/kg/day (Mus musculus [27]): > 161%

CC[C@]1(O)C[C@@H]2CN(CCc3c([nH]c4ccccc34)[C@@](C(=O)OC)(c3cc4c(cc3OC)N(C)[C@H]3[C@@](O)(C(N)=O)[C@H](O)[C@]5(CC)C=CCN6CC[C@]43[C@@H]65)C2)C1 [VINDESINE]
ILS at 2 mg/kg/day (Mus musculus [28]): 31%
ILS at 2.5 mg/kg/day (Mus musculus [29]): 32%
Survivors (Mus musculus [30]): 0
Survivors (Mus musculus [31]): 0

CC[C@]1(O)C[C@H]2CN(CCc3c([nH]c4ccccc34)[C@@](C(=O)OC)(c3cc4c(cc3OC)N(C=O)[C@H]3[C@@](O)(C(=O)OC)[C@H](OC(C)=O)[C@]5(CC)C=CCN6CC[C@]43[C@@H]65)C2)C1 [VINCRISTINE]
ILS at 1 mg/kg/day (Mus musculus [32]): 16%
Survivors (Mus musculus [33]): 0
Survivors (Mus musculus [34]): 0
ILS at 5.5 mg/kg/day (Mus musculus [35]): 26.6%
ILS at 6.5 mg/kg/day (Mus musculus [36]): -37%
ILS at 1.5 mg/kg/day (Mus musculus [37]): 12%
ILS at 3.5 mg/kg/day (Mus musculus [38]): 14.7%
Survivors (Mus musculus [39]): 0
Survivors (Mus musculus [40]): 0
